Experimental data: article PMC6858491 (ACS chemical biology, 2019)

Tested on: Jurkat cells
Assay: Apoptotic protection assay
Format: cell-based
Details: 20 µM inhibitor for 3 h before 10 ng/mL MegaFasL, CellTiter-Glo
How it was run: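 Jurkat A3 cells were grown near confluence (10% FBS, pen/strep/glutamine, 37 °C, 5% CO2), resuspended in fresh medium, and plated at 10,000 cells/well. They were then given test compound (20 µM, or a concentration series with 30 min pretreatment) or DMSO vehicle, for set times before or after 10 ng/mL MegaFasL. Viability was read by CellTiter-Glo 3 h after induction.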

Z-D^ME^MVD^M-FMK [0^M]
protection from extrinsic apoptosis (cellular viability): able to preserve cellular viability
